# How the values were obtained:
# Format in all cases: functional
# [1] = Antioxidant activity against beta-carotene and linoleic acid assessed asbleaching of beta-carotene at 120 mins by autooxidation assay
# Method in brief: (§1)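 β-carotene bleaching (Pratt method): linolenic acid 20 mg and Tween 20 200 mg plus β-carotene 2 mg in 10 mL CHCl3. CHCl3 removed, then 50 mL oxygen-saturated distilled water added. Samples oxidized at 50 °C for 3 h, A470 read at intervals. AA = 100[1 − (A0 − At)/(A00 − A0t)], comparing absorbance at start and at time t with and without compound.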
# [2] = Antioxidant activity assessed as trolox equivalents of ABTS radical scavenging activity by TEAC assay
# Method in brief: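 ABTS•+ made from 7 mM ABTS in water with 2.45 mM potassium persulfate, kept 12 h in the dark at room temperature. Diluted in PBS pH 7.4 to A734 0.70 and equilibrated at 30 °C. Samples in methanol at 0.3–2 mM, 10 µL added to 1 mL ABTS•+. Percent inhibition of A734 measured against a methanol blank, in triplicate, and plotted against concentration. TEAC is the Trolox concentration giving the same inhibition as 1 mM compound.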
# [3] = Antioxidant activity against beta-carotene and linoleic acid assessed asbleaching of beta-carotene at 60 mins by autooxidation assay; method in brief: as §1
# [4] = system: Radical scavenging activity; assay: Antioxidant activity assessed as DPPH free radical scavenging activity after 30 mins
# Method in brief: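 Pure compound in methanol, 30 µL added to 3 mL of 0.004% DPPH in MeOH. A517 read after 30 min and percent inhibition calculated. IC50 is the concentration scavenging 50% of DPPH radical.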
Structure (SMILES),Activity [1],Activity [2],Activity [3],IC50 [4] [µM]
O=C(O)c1c[nH]c2ccccc12,-6.5,0.092,-10.1,
COc1cc([C@@H]2c3cc(O)c(OC)cc3C[C@H](CO)[C@H]2CO[C@@H]2O[C@H](CO)[C@@H](O)[C@H](O)[C@H]2O)ccc1O,-6.2,0.826,-10,10.5
Cc1cc(C(C)(C)C)c(O)c(C(C)(C)C)c1,62.5,,63.9,
COc1cc([C@H]2OC[C@]3(O[C@@H]4O[C@H](CO)[C@@H](O)[C@H](O)[C@H]4O)[C@@H](c4ccc(O)c(OC)c4)OC[C@H]23)ccc1O,8.5,0.935,10.7,20.3
O=c1cc(-c2ccc(O[C@@H]3O[C@H](CO)[C@@H](O)[C@H](O)[C@H]3O)c(O)c2)oc2cc(O)cc(O)c12,10,0.445,16.2,
O=C(/C=C/c1ccc(O)c(O)c1)OCC(O)(CO)C(O)C(=O)O (stereo not drawn),20.5,0.484,25.2,
C[C@@H]1O[C@@H](OC[C@H]2O[C@@H](Oc3c(-c4ccc(O)c(O)c4)oc4cc(O)cc(O)c4c3=O)[C@H](O)[C@@H](O)[C@@H]2O)[C@H](O)[C@H](O)[C@H]1O,,2.42,,
C[C@@H]1O[C@@H](O[C@@H]2[C@@H](O)[C@H](OCCc3ccc(O)c(O)c3)O[C@H](COC(=O)/C=C/c3ccc(O)c(O)c3)[C@H]2O)[C@H](O)[C@H](O)[C@H]1O [ISOACTEOSIDE],7.2,1.23,24.6,1.3
O=C(O)/C=C/c1ccc(O)c(O)c1,,1.26,,
O=C1C=C[C@H](O)C[C@@]1(O)CCO (relative stereo),9.7,0.076,43,

# — ChEMBL document CHEMBL1155720, “Antioxidant principles from Bauhinia tarapotensis” (J Nat Prod, 2001)
